The text below walks through data of ChEMBL document CHEMBL1156088, “Synthesis and biological activity of novel oxazolidinones” (2009).

Assay type in all cases: functional
Assay [1] has as its system Staphylococcus aureus. Briefly: Antibacterial activity against Staphylococcus aureus 15187 by NCCLS method. The procedure, abridged:
(§1)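 In vitro MIC determination by the NCCLS method against a panel of gram-positive bacteria. Two oxazolidinone reference standards were tested alongside.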

In assay [2] the test system is Staphylococcus aureus. Kind of assay: Antibacterial activity against Staphylococcus aureus ATCC 25923 by NCCLS method. In short, it runs like this: as §1
Assay [3] concerns Staphylococcus aureus. Kind of assay: Antibacterial activity against methicillin-resistant Staphylococcus aureus 562 by NCCLS method. The procedure, abridged: (§2)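 In vitro MIC determined by the NCCLS method against a panel of gram-positive bacteria. Ranbezolid and linezolid were run alongside as reference standards.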
Assay [4] concerns Staphylococcus aureus. Kind of assay: Antibacterial activity against methicillin-resistant Staphylococcus aureus 33 by NCCLS method. In short, it runs like this: as §2
Assay [5] relates to Enterococcus faecalis. Briefly: Antibacterial activity against Enterococcus faecalis ATCC 29212 by NCCLS method. The procedure, abridged:
as §1

For assay [6], the system named is Enterococcus faecium. Briefly: Antibacterial activity against vancomycin-resistant Enterococcus faecium 6A by NCCLS method. In short, it runs like this: as §2
Assay [7] deals with Streptococcus pyogenes. Kind of assay: Antibacterial activity against Streptococcus pyogenes ATCC 19615 by NCCLS method. In short, it runs like this:
as §1

Assay [8] relates to Streptococcus pneumoniae. Kind of assay: Antibacterial activity against Streptococcus pneumoniae ATCC 6303 by NCCLS method. The procedure, abridged:
as §1

SMILES strings stand for the structures. ≈ marks a conversion by molar mass, not a printed value. Where only a bound is given, the exact number is not on record here.

As for `O=C(/C=C/c1ccccc1)NC[C@H]1CN(c2ccc(N3CCN(Cc4ccc([N+](=O)[O-])o4)CC3)c(F)c2)C(=O)O1`, the MIC in assay [1], in assay [2], in assay [3], in assay [4], in assay [5] and in assay [6] was above 16 µg/mL each time. Moreover, the MIC in assay [7] and in assay [8] was above 16 µg/mL throughout.

In the case of `O=C(CCl)NC[C@H]1CN(c2ccc(N3CCN(Cc4ccc([N+](=O)[O-])o4)CC3)c(F)c2)C(=O)O1`, the MIC in assay [1], in assay [2], in assay [3], in assay [4], in assay [5] and in assay [6] was 2 µg/mL (≈ 4.03 µM) in each case. The MIC in assay [7] and in assay [8] was 0.5 µg/mL (≈ 1.01 µM) in each case.

As to `CCOC(=O)NC[C@H]1CN(c2ccc(N3CCN(Cc4ccc([N+](=O)[O-])o4)CC3)c(F)c2)C(=O)O1`, the MIC in assay [1], in assay [2], in assay [3], in assay [4], in assay [5] and in assay [6] was above 16 µg/mL in each case. Also, the MIC in assay [7] and in assay [8] was above 16 µg/mL throughout.

As to `O=C(NC[C@H]1CN(c2ccc(N3CCN(Cc4ccc([N+](=O)[O-])o4)CC3)c(F)c2)C(=O)O1)c1ccc(Br)o1`, the MIC in assay [1], in assay [2], in assay [3], in assay [4], in assay [5] and in assay [6] was above 16 µg/mL in each case. The MIC in assay [7] and in assay [8] was above 16 µg/mL each time.

For orientation: MIC means the lowest concentration found to suppress growth.
